Results from ChEMBL document CHEMBL4024802, “3-((R)-4-(((R)-6-(2-Bromo-4-fluorophenyl)-5-(ethoxycarbonyl)-2-(thiazol-2-yl)-3,6-dihydropyrimidin-4-yl)methyl)morpholin-2-yl)propanoic Acid (HEC72702), a Novel Hepatitis B Virus Capsid Inhibitor Based on Clinical Candidate GLS4” (J Med Chem, 2018).

What was measured:
[1] = Intrinsic clearance in human liver microsomes at 1 uM preincubated for 10 mins followed by NADPH addition measured up to 60 mins by LC-MS/MS analysis; format: ADME, microsome; conditions: read-out: CLH
[2] = Intrinsic clearance in mouse liver microsomes at 1 uM preincubated for 10 mins followed by NADPH addition measured up to 60 mins by LC-MS/MS analysis; format: ADME, microsome; conditions: read-out: CLH
[3] = AUC (0 to 24 hrs) in Sprague-Dawley rat at 2 mg/kg, iv administered as single dose by LC-MS/MS analysis; format: ADME, organism-based; parameters: dose 2 mg/kg, time < 24 hr, route intravenous; conditions: in vivo
Outline: (§1)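 Male Sprague−Dawley rats (6−7 weeks, 190−240 g), fasted overnight with food returned 4 h post-dose; 3 rats iv, 3 po; vehicle 5% DMSO, 5% solutol, 90% saline. Heparinized plasma frozen at −80 °C, analysed by LC-MS/MS; noncompartmental PK parameters, BLQ values excluded.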

[4] = AUC (0 to 24 hrs) in Sprague-Dawley rat at 5 mg/kg, po administered as single dose by LC-MS/MS analysis; format: ADME, organism-based; parameters: time < 24 hr, dose 5 mg/kg, route oral; conditions: in vivo; outline: as §1
[5] = Clearance in Sprague-Dawley rat at 2 mg/kg, iv administered as single dose by LC-MS/MS analysis; format: ADME, organism-based; conditions: in vivo; outline: as §1
[6] = Volume of distribution at steady state in Sprague-Dawley rat at 2 mg/kg, iv administered as single dose by LC-MS/MS analysis; format: ADME, organism-based; conditions: in vivo, read-out: Vdss
Outline: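 Male Sprague−Dawley rats (6−7 weeks, 190−240 g) were fasted overnight, with food returned 4 h post-dose and n = 3 in the iv group. A single dose was given in 5% DMSO, 5% solutol and 90% saline. Heparinized plasma was separated at 4 °C and frozen at −80 °C. Concentrations were measured by LC-MS/MS, with parameters from noncompartmental analysis and BLQs excluded.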

[7] = Oral bioavailability in Sprague-Dawley rat at 5 mg/kg administered as single dose by LC-MS/MS analysis; format: ADME, organism-based; conditions: in vivo; outline: as §1
[8] = AUC (0 to 24 hrs) in Beagle dog at 2 mg/kg, iv administered as single dose by LC-MS/MS analysis; format: ADME, organism-based, Canis lupus familiaris; parameters: dose 2 mg/kg, time < 24 hr, route intravenous; conditions: in vivo
Outline: (§2)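 Beagle dogs, 7−9 months, 8−12 kg, non-naive, fasted overnight; 3 dogs per iv or po group; dosed in 5% DMSO/5% solutol/90% saline. Serial blood into sodium heparin, plasma separated at 4 °C, stored −80 °C; LC-MS/MS quantitation; noncompartmental analysis, BLQs omitted.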

[9] = AUC (0 to 24 hrs) in Beagle dog at 5 mg/kg, po administered as single dose by LC-MS/MS analysis; format: ADME, organism-based, Canis lupus familiaris; parameters: time < 24 hr, dose 5 mg/kg, route oral; conditions: in vivo; outline: as §2
[10] = Cmax in Beagle dog at 2 mg/kg, iv administered as single dose by LC-MS/MS analysis; format: ADME, organism-based, Canis lupus familiaris; parameters: dose 2 mg/kg, route intravenous; conditions: in vivo; outline: as §2
[11] = Cmax in Beagle dog at 5 mg/kg, po administered as single dose by LC-MS/MS analysis; format: ADME, organism-based, Canis lupus familiaris; parameters: dose 5 mg/kg, route oral; conditions: in vivo; outline: as §2
[12] = Plasma concentration in Beagle dog at 2 mg/kg, iv administered as single dose after 24 hrs by LC-MS/MS analysis; format: ADME, organism-based, Canis lupus familiaris; outline: as §2
[13] = Plasma concentration in Beagle dog at 5 mg/kg, po administered as single dose after 24 hrs by LC-MS/MS analysis; format: ADME, organism-based, Canis lupus familiaris; outline: as §2
[14] = Volume of distribution at steady state in Beagle dog at 2 mg/kg, iv administered as single dose by LC-MS/MS analysis; format: ADME, organism-based, Canis lupus familiaris; conditions: in vivo, read-out: Vdss
Outline: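 Non-naive beagle dogs (7−9 months, 8−12 kg) were fasted overnight, with 3 animals in the iv group. Compound was given as a single dose in 5% DMSO, 5% solutol and 90% saline. Plasma was taken from heparinized blood at each time point and stored at −80 °C. Levels were measured by LC-MS/MS, with noncompartmental analysis and BLQ values omitted.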

[15] = Clearance in Beagle dog at 2 mg/kg, iv administered as single dose by LC-MS/MS analysis; format: ADME, organism-based, Canis lupus familiaris; conditions: in vivo; outline: as §2
[16] = (§3) Intrinsic clearance in dog liver microsomes at 1 uM preincubated for 10 mins followed by NADPH addition measured up to 60 mins by LC-MS/MS analysis; format: ADME, Canis lupus familiaris, microsome; conditions: liver microsomes, read-out: CLH
[17] = Half life in Beagle dog at 2 mg/kg, iv administered as single dose by LC-MS/MS analysis; format: ADME, organism-based, Canis lupus familiaris; conditions: in vivo
[18] = Oral bioavailability in Beagle dog at 5 mg/kg administered as single dose by LC-MS/MS analysis; format: ADME, organism-based, Canis lupus familiaris; conditions: in vivo
[19] = Plasma concentration in Balb/c mouse at 12.5 mg/kg, po bid after 24 hrs by LC-MS/MS analysis; format: ADME, organism-based
[20] = Drug uptake in Balb/c mouse liver at 12.5 mg/kg, po bid after 24 hrs by LC-MS/MS analysis; format: ADME, organism-based; conditions: read-out: Drug uptake
Liver = test: as §3; format: ADME, Canis lupus familiaris, microsome; conditions: microsomes, 1 h, 1 µM

Row | CLint scaled at 1 µM [1] [L/h/kg] | CLint scaled at 1 µM [2] [L/h/kg] | AUC(0-t) at 24 h [3] [µg·h/mL] | AUC(0-t) at 24 h [4] [µg·h/mL] | clearance [5] [L/h/kg] | Vd [6] [L/kg] | bioavailability [7] [%] | CLint scaled at 1 µM [16] [L/h/kg] | SMILES | further results
1 | 1.2 | 29.1 | 0.405 | 0.09 | 4.93 | 4.85 | 8.9 | – | CCOC(=O)C1=C(CN2CCOCC2)NC(c2nccs2)=NC1c1ccc(F)cc1Br (centres undefined) | AUC(0-t) at 24 h [8]: 1.47 µg·h/mL; AUC(0-t) at 24 h [9]: 1.01 µg·h/mL; Cmax [10]: 1.42 µg/mL; Cmax [11]: 0.391 µg/mL; concentration at 24 h [12]: 0.015 µg/mL; concentration at 24 h [13]: 0.009 µg/mL; Vd [14]: 15.8 L/kg; clearance [15]: 0.996 L/h/kg
2 | 0.42 | 22.6 | 0.948 | 0.548 | 2.09 | 0.4 | 23.1 | 1.74 | CCOC(=O)C1=C(CN2CCOC[C@H]2C(=O)O)NC(c2nccs2)=N[C@H]1c1ccc(F)cc1Br | –
3 | 1.38 | 19 | 0.423 | 0.572 | 4.72 | 1.53 | 54 | 2.76 | CCOC(=O)C1=C(CN2CCOC[C@@H]2CCC(=O)O)NC(c2nccs2)=N[C@H]1c1ccc(F)cc1Br | –
4 | 1.08 | 23.1 | 4.11 | 4.9 | 0.487 | 0.41 | 47.7 | 0.84 | CCOC(=O)C1=C(CN2CCO[C@H](CCC(=O)O)C2)NC(c2nccs2)=N[C@H]1c1ccc(F)cc1Br | AUC(0-t) at 24 h [8]: 16.5 µg·h/mL; AUC(0-t) at 24 h [9]: 47.9 µg·h/mL; Cmax [10]: 2.05 µg/mL; concentration at 24 h [12]: 0.047 µg/mL; concentration at 24 h [13]: 0.232 µg/mL; half-life [17]: 5.71 h; Vd [14]: 0.76 L/kg; clearance [15]: 0.116 L/h/kg; bioavailability [18]: 114%; concentration at 24 h [19]: 0.849 µg/mL; concentration at 24 h [20]: 361 ng/g
5 | 0.3 | 5.34 | 1.61 | 1.75 | 1.24 | 0.37 | 44.5 | – | CCOC(=O)C1=C(CN2CCO[C@H](C)[C@H]2C(=O)O)NC(c2nccs2)=N[C@H]1c1ccc(F)cc1Br | CLH (Liver): Stable
6 | 1.26 | 21.7 | 0.965 | 0.999 | 2.06 | 0.77 | 41.3 | 3.3 | CCOC(=O)C1=C(CN2CC(F)(F)C[C@@H]2CCC(=O)O)NC(c2nccs2)=N[C@H]1c1ccc(F)cc1Br | –
7 | 1.26 | 16.9 | 0.43 | 0.436 | 4.64 | 1.24 | 41 | 0.66 | CCOC(=O)C1=C(CN2CCO[C@@H](CCC(=O)O)C2)NC(c2nccs2)=N[C@H]1c1ccc(F)cc1Br | –
